Our source for the IC50 values is ChEMBL document CHEMBL2021842, “COMPARE analysis of the toxicity of an iminoquinone derivative of the imidazo[5,4-f]benzimidazoles with NAD(P)H:quinone oxidoreductase 1 (NQO1) activity and computational docking of quinones as NQO1 substrates” (Bioorg Med Chem, 2012).

Experiment [1] has as its system HeLa. In words: Cytotoxicity against human HeLa cells assessed as reduction in mean cell viability after 72 hrs by MTT assay. The experiment is classed as functional, cell-based. The gist of the method:
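HeLa-CCL-2 cells in DMEM with 10% heat-inactivated FBS, 2 mM L-glutamine and nonessential amino acids. Plated at 1000 cells/well with 24 h adherence. Treated in ethanol (1% final) for 72 h at 37 °C under 5% CO₂, with ethanol controls. Absorbance of DMSO-dissolved formazan at 550 nm, 690 nm reference. IC₅₀ by nonlinear regression of percent viability.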

Experiment [2] deals with DU-145. In words: Cytotoxicity against human DU145 cells assessed as reduction in mean cell viability after 72 hrs by MTT assay. The experiment is classed as functional, cell-based. To be noted: DU-145, 72 h. The gist of the method:
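DU-145 prostate cells in RPMI-1640 with 10% heat-inactivated FBS, penicillin–streptomycin and 2 mM L-glutamine. Seeded at 2000 cells/well and left 24 h to adhere. Compound added in ethanol (1% final) for 72 h at 37 °C, 5% CO₂, with ethanol-only controls. Formazan dissolved in DMSO and read at 550 nm (690 nm reference). IC₅₀ derived by nonlinear regression of viability versus vehicle.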
For orientation: Tetrazolium dyes change colour on reduction, which living cells bring about.

A short description of experiment [3]: Cytotoxicity against human GM00637 cells assessed as reduction in mean cell viability after 72 hrs by MTT assay. The class given is cell-based. To be noted: GM00637, 72 h. An outline of the steps: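 SV40-transformed normal skin fibroblasts (GM00637) in MEM Eagle–Earle BSS with 15% heat-inactivated FBS, 2 mM L-glutamine, 2× amino acids and vitamins. Seeded at 10,000 cells/well and left 24 h to adhere. Ethanol-delivered compound (1% final) for 72 h at 37 °C, 5% CO₂. MTT formazan in DMSO read at 550/690 nm. Viability relative to vehicle; IC₅₀ by nonlinear regression.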

SMILES strings stand for the structures.

Take `CCCCn1cnc2c1C(=O)c1ncn(CCCC)c1C2=O`: the IC50 (usually the concentration at which inhibition is half-maximal) in experiment [1] turned out to be 440 nM; in experiment [2] it was 1340 nM; in experiment [3] it was 1050 nM.
